Data: ChEMBL document CHEMBL1147433, “Design of small molecule ketoamide-based inhibitors of cathepsin K” (Bioorg Med Chem Lett, 2004)

What was measured:
[1] = target: T1, Cathepsin K (Homo sapiens, UniProt P43235); assay: Inhibitory activity against human cathepsin K
T1 sequence (P43235 whole entry): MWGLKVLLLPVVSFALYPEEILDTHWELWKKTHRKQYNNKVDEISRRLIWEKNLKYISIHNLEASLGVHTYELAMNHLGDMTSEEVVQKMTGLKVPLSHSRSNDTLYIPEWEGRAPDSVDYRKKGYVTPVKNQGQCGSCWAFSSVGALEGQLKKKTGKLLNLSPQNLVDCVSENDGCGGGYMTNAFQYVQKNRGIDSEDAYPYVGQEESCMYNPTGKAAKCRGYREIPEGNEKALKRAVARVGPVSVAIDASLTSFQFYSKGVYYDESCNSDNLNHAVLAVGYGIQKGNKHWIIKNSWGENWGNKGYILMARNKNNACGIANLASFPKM
Method in brief: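 Recombinant human cathepsin K activity was measured by fluorescence with Cbz-Phe-Arg-AMC as the substrate, in 100 mM NaOAc, 10 mM DTT and 120 mM NaCl at pH 5.5. IC50 values are the mean of two or three inhibition assays. Individual data points within each experiment fell within a 3-fold range of each other.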

[2] = Half-life in rat; assay type: ADME, organism-based; conditions: in vivo
[3] = PAPP (membrane permeability) in dog kidney cell monolayer assay; assay type: ADME, Canis lupus familiaris; conditions: read-out: Activity
[4] = Oral bioavailability in rat; assay type: ADME, organism-based; conditions: in vivo
[5] = Vss in rat; assay type: ADME, organism-based; conditions: in vivo, read-out: Vss
[6] = target: T2, Cathepsin K (Rattus norvegicus, UniProt O35186); assay: Inhibitory activity against rat cathepsin K
T2 sequence (O35186 whole entry): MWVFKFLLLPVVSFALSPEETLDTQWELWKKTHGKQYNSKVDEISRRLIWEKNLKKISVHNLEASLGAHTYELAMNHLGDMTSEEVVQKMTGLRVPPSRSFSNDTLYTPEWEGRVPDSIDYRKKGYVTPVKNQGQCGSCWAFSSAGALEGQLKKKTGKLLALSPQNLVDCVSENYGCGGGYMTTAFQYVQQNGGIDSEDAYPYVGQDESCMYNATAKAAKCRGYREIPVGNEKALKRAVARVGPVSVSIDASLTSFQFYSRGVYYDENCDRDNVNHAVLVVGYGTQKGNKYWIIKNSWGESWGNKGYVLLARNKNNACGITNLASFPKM

[7] = Clearance in rat; assay type: ADME, organism-based; conditions: in vivo, read-out: Clearance (C1)

| IC50 [1] [nM] | Compound | other results |
| --- | --- | --- |
| 2900 | CCCC[C@H](NC(=O)OC(C)(C)C)C(=O)C(=O)NCc1ccccc1 | – |
| 1200 | CCCC[C@H](NC(=O)OC(C)(C)C)C(=O)C(=O)N[C@H](C)c1ccccc1 | – |
| 34 | CCCC[C@H](NC(=O)OCC(C)(C)C)C(=O)C(=O)N[C@H](C)c1ccccc1 | – |
| 4200 | CCCC[C@H](NC(=O)OC(C)(C)C)C(=O)C(=O)N[C@@H](C)c1ccccc1 | – |
| 20 | CCCC[C@H](NC(=O)OC(C)C(C)(C)C)C(=O)C(=O)N[C@H](C)c1ccccc1 (some centres undefined) | – |
| 6300 | CCCC[C@H](NC(=O)OC(C)(C)C)C(=O)C(=O)Nc1ccccc1 | – |
| > 100000 | CCCC[C@H](NC(=O)OC(C)(C)C)C(=O)C(=O)N(C)[C@H](C)c1ccccc1 | – |
| 0.71 | CCCC[C@H](NC(=O)OC(C(C)(C)C)C(C)(C)C)C(=O)C(=O)N[C@H](C)c1ccccc1 | – |

Continued, molecule first:

| Compound | IC50 [1] [nM] | other results |
| --- | --- | --- |
| CCCC[C@H](NC(=O)OC(C)(C)C)C(=O)C(=O)NCCc1ccccc1 | 5000 | – |
| CCCC[C@H](NC(=O)OC(C)(C)C)C(=O)C(=O)NC(C)C | 9100 | – |
| CCCC[C@H](NC(=O)OC(C)(C)C)C(=O)C(N)=O | 5900 | – |
| CCCC[C@H](NC(=O)OC(C)(C)C)C(=O)C(=O)NC(C)(C)C | > 100000 | – |
| CCCC[C@H](NC(=O)OC(C)(C)C)C(=O)C(=O)NC | 21000 | – |
| CCCC[C@H](NC(=O)OC(CCC)CCC)C(=O)C(=O)N[C@H](C)c1ccccc1 | 32 | – |
| CCCC[C@H](NC(=O)O[C@@H](CCCc1ccccc1)C(C)(C)C)C(=O)C(=O)N[C@H](C)c1ccccc1 | 1400 | – |
| CCCC[C@H](NC(=O)O[C@H](CCCc1ccccc1)C(C)(C)C)C(=O)C(=O)N[C@H](C)c1ccccc1 | 0.79 | – |
| CCCC[C@H](NC(=O)OC(CC(C)C)CC(C)C)C(=O)C(=O)N[C@H](C)c1ccccc1 | 69 | – |
| CCCC[C@H](NC(=O)O[C@@H](CCc1ccccc1)C(C)(C)C)C(=O)C(=O)N[C@H](C)c1ccccc1 | 912 | – |
| CCCC[C@H](NC(=O)OC(C)(C)C)C(=O)C(=O)NCC | 18000 | – |
| CCCC[C@H](NC(=O)O[C@H](CCc1ccccc1)C(C)(C)C)C(=O)C(=O)N[C@H](C)c1ccccc1 | 1.1 | – |
| CCCC[C@H](NC(=O)OC(CC)CC)C(=O)C(=O)N[C@H](C)c1ccccc1 | 76 | – |
| CCCC[C@H](NC(=O)OC(C1CCCC1)C1CCCC1)C(=O)C(=O)N[C@H](C)c1ccccc1 | 6.3 | – |
| CCCC[C@H](NC(=O)OC(C)(C)C)C(=O)C(=O)NCc1cccs1 | 3400 | – |
| CCCC[C@H](NC(=O)OC(C(C)C)C(C)C)C(=O)C(=O)N[C@H](C)c1ccccc1 | – | half-life [2]: 290 min; Papp [3]: 5.7 ×10⁻⁶ cm/s; bioavailability [4]: 3%; Vd [5]: 1.9 L/kg; IC50 [6]: 20 nM; clearance [7]: 8.7 mL/min/kg |
